From ChEMBL document CHEMBL4190353, “Synthesis, structure-activity relationships and preliminary mechanism of action of novel water-soluble 4-quinolone-3-carboxamides as antiproliferative agents” (Eur J Med Chem, 2017)

Experiments:
RKO = assay: Cytotoxicity against human RKO cells assessed as reduction in cell viability incubated for 24 hrs by MTT assay; format: functional, cell-based
Procedure, shortened: (§1)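 Cells were kept in McCoy's 5A with 10% fetal bovine serum, streptomycin and 100 units·mL⁻¹ penicillin at 37 °C under 5% CO₂/95% air. Viability was read by MTT optical density. IC50 is the concentration that lowers optical density by 50% relative to untreated cells. Values are means with SD of at least three independent determinations.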

HCT-116 = assay: Cytotoxicity against human HCT116 cells assessed as reduction in cell viability incubated for 24 hrs by MTT assay; format: functional, cell-based; settings: HCT-116, 24 h; procedure, shortened: as §1
PC-3 = assay: Cytotoxicity against human PC3 cells assessed as reduction in cell viability incubated for 24 hrs by MTT assay; format: functional, cell-based; settings: PC-3, 24 h; procedure, shortened: as §1
BGC-823 = assay: Cytotoxicity against human BGC823 cells assessed as reduction in cell viability incubated for 24 hrs by MTT assay; format: functional, cell-based; settings: BGC-823, 24 h; procedure, shortened: as §1
HCT-8 = assay: Cytotoxicity against human HCT8 cells assessed as reduction in cell viability incubated for 24 hrs by MTT assay; format: functional, cell-based; settings: HCT-8, 24 h; procedure, shortened: as §1
HepG2 = assay: Cytotoxicity against human HepG2 cells assessed as reduction in cell viability incubated for 24 hrs by MTT assay; format: functional, cell-based; settings: HepG2, 24 h; procedure, shortened: as §1
HEp-2 = assay: Cytotoxicity against human Hep2 cells assessed as reduction in cell viability incubated for 24 hrs by MTT assay; format: functional, cell-based; settings: HEp-2, 24 h; procedure, shortened: as §1
MCF7 = assay: Cytotoxicity against human MCF7 cells assessed as reduction in cell viability incubated for 24 hrs by MTT assay; format: functional, cell-based; settings: MCF7, 24 h; procedure, shortened: as §1
[1] = Solubility in water; format: physicochemical
HeLa = assay: Cytotoxicity against human HeLa cells assessed as reduction in cell viability incubated for 24 hrs by MTT assay; format: functional, cell-based; procedure, shortened: as §1

Row | SMILES | IC50 (RKO) | IC50 (HCT-116) | IC50 (PC-3) | IC50 (BGC-823) | IC50 (HCT-8) | IC50 (HepG2) | IC50 (HEp-2) | IC50 (MCF7) | solubility [1] | IC50 (HeLa)
1 | C=CCn1cc(C(=O)NCCN(CC)CC)c(=O)c2ccc(Cl)cc21.Cl | 30.1 µM | 35.6 µM | 44.5 µM | 12 µM | 30.2 µM | 19.1 µM | 24 µM | 47.9 µM | > 10000 µg/mL | 38.9 µM
2 | CCN(CC)CCCNC(=O)c1cn(C)c2cc(Cl)ccc2c1=O.Cl | 11.2 µM | 9.85 µM | 15.8 µM | 17.8 µM | 22.4 µM | 8.72 µM | 4.51 µM | 10 µM | > 10000 µg/mL | 9.5 µM
3 | CCOC(=O)c1cn(CC)c2cc(Cl)ccc2c1=O | > 50 µM | > 50 µM | > 50 µM | 40.7 µM | > 50 µM | 47.9 µM | > 50 µM | > 50 µM |  | > 50 µM
4 | CCN(CC)CCCNC(=O)c1c[nH]c2cc(OC)ccc2c1=O.Cl | 42.5 µM | 38.9 µM | > 50 µM | 40.8 µM | 44.6 µM | 47.9 µM | 40.8 µM | 34.7 µM | > 10000 µg/mL | 39.8 µM
5 | CCN(CC)CCCNC(=O)c1cn(Cc2ccccc2)c2cc(Cl)ccc2c1=O.Cl | 7.89 µM | 8.65 µM | 10.2 µM | 5.21 µM | 19.5 µM | 4.43 µM | 4.51 µM | 4.54 µM | > 10000 µg/mL | 4.9 µM
6 | CCCCn1cc(C(=O)OCC)c(=O)c2ccc(Cl)cc21 | 45.2 µM | 39.8 µM | 41.7 µM | 43.6 µM | > 50 µM | 28.3 µM | 35.5 µM | > 50 µM |  | > 50 µM
7 | CCN(CC)CCCNC(=O)c1c[nH]c2cc(Cl)ccc2c1=O.Cl | 25.2 µM | 23.3 µM | 39.8 µM | 23.4 µM | 28.8 µM | 28.2 µM | 25.1 µM | 22.4 µM | > 10000 µg/mL | 22.4 µM
8 | CCN(CC)CCNC(=O)c1cn(Cc2ccccc2)c2cc(Cl)ccc2c1=O.Cl | 14.3 µM | 11.2 µM | 9.5 µM | 10.2 µM | 23.1 µM | 4.32 µM | 7.02 µM | 15.8 µM | > 10000 µg/mL | 5.83 µM
9 | CCCCn1cc(C(=O)NCCN(CC)CC)c(=O)c2ccc(Cl)cc21.Cl | 16.8 µM | 21 µM | 44.6 µM | 7.11 µM | 46.8 µM | 6.92 µM | 22.6 µM | 35.5 µM | > 10000 µg/mL | 21.6 µM
10 | C=CCn1cc(C(=O)NCCCN(CC)CC)c(=O)c2ccc(Cl)cc21.Cl | 16.3 µM | 18.7 µM | 14.1 µM | 15.1 µM | 30 µM | 12.6 µM | 14.5 µM | 35.5 µM | > 10000 µg/mL | 19.1 µM
11 | CCN(CC)CCCNC(=O)c1c[nH]c2cc(F)ccc2c1=O.Cl | 29.8 µM | 38.6 µM | > 50 µM | 46.3 µM | 48.5 µM | > 50 µM | 45.1 µM | 36.8 µM | > 10000 µg/mL | 39.4 µM
12 | CCN(CC)CCCNC(=O)c1cn(CC)c2cc(Cl)ccc2c1=O.Cl | 10.2 µM | 8.78 µM | 12.6 µM | 11.7 µM | 16.9 µM | 10.5 µM | 9.82 µM | 14.1 µM | > 10000 µg/mL | 15.1 µM
13 | CCOC(=O)c1cn(Cc2ccccc2)c2cc(Cl)ccc2c1=O | 16.3 µM | 21.3 µM | 27.9 µM | 13.8 µM | 27.4 µM | 22.4 µM | 19.1 µM | 15.8 µM |  | 16.2 µM
14 | CCOC(=O)c1cn(C)c2cc(Cl)ccc2c1=O | > 50 µM | > 50 µM | > 50 µM | 30.2 µM | > 50 µM | 38 µM | 25 µM | > 50 µM |  | > 50 µM
15 | CCOC(=O)c1cn(CCCc2ccccc2)c2cc(Cl)ccc2c1=O | 9.86 µM | 10.8 µM | 16.1 µM | 18.6 µM | 17 µM | 15.1 µM | 7.63 µM | 14.1 µM |  | 14.8 µM
16 | CCN(CC)CCCNC(=O)c1c[nH]c2cc(Br)ccc2c1=O.Cl | 38.7 µM | 44.3 µM | > 50 µM | 44.7 µM | > 50 µM | 45.7 µM | 44.7 µM | 21.1 µM | > 10000 µg/mL | > 50 µM
17 | C=CCn1cc(C(=O)OCC)c(=O)c2ccc(Cl)cc21 | 48 µM | > 50 µM | > 50 µM | > 50 µM | 45.2 µM | 43.8 µM | > 50 µM | 49.8 µM |  | > 50 µM
18 | Oc1ccnc2cc(Cl)ccc12 | > 50 µM | > 50 µM | > 50 µM | > 50 µM | > 50 µM | > 50 µM | > 50 µM | > 50 µM |  | > 50 µM
19 | CCN(CC)CCNC(=O)c1cn(CC)c2cc(Cl)ccc2c1=O.Cl | 23.4 µM | 19.8 µM | 15.9 µM | 12.3 µM | 25.1 µM | 9.52 µM | 42.3 µM | 25.1 µM | > 10000 µg/mL | 13.8 µM
20 | CCCCn1cc(C(=O)NCCCN(CC)CC)c(=O)c2ccc(Cl)cc21.Cl | 9.65 µM | 7.84 µM | 8.31 µM | 9.12 µM | 28.8 µM | 5.63 µM | 11.2 µM | 12.3 µM | > 10000 µg/mL | 15.4 µM
21 | CCN(CC)CCNC(=O)c1cn(C)c2cc(Cl)ccc2c1=O.Cl | 24.6 µM | 15.6 µM | 31.6 µM | 27.6 µM | 32.6 µM | 10.2 µM | 17.8 µM | 22.4 µM | > 10000 µg/mL | 28.9 µM
